The nature of the series: Toxicity liver stage against HepG2, at 10uM. Type of series: cell-based. Also noted: test concentration 10 uM, cell line HepG2-A16-CD81EGFP. The note with it: human, HepG2-A16-CD81EGFP cells; read-out: INHIBITION
In outline:
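Uninfected HepG2-A16-CD81EGFP cells, 3 × 10^3 per well, 1536-well, plated on prespotted compound at 10 μM final, parasite-free screening media added to match infected plates; puromycin 10 μM positive, DMSO 0.5% negative; run in parallel with 48 h PbLuc assay at 37 °C, 5% CO2; viability by CellTiter-Glo luminescence, normalized to controls.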

Consider `CNC(=O)[C@@H]1C[C@H]2CN(Cc3csc(C)n3)C[C@H]2N1C(C)C`, for which the cytotoxicity at 10 µM amounted to 7.08%. The same measure for `Cc1nc(CN2CCCCC2CCc2ccc(O)cc2)co1` (stereo unspecified): 2.72%; for `CS(=O)(=O)N1CCC(c2nccn2Cc2ccccn2)CC1`: -14.6%; for `CN1CCN(CC2(O)CCCN(C(=O)Cc3cccc(O)c3)CC2)CC1` (stereo unspecified): -4.86%. For `Cc1c[nH]c(CN2CCCn3nc(CNS(C)(=O)=O)cc3C2)n1`, the cytotoxicity at 10 µM came out at 1.79%. For the molecule `Fc1cccc2c1CCC2NCc1cnc(N2CCOCC2)nc1` (stereo unspecified), the cytotoxicity at 10 µM came out at 5.42%. `CCc1nnc(CN2CCCC(Cn3nc(C)nc3C)C2)o1` (stereo unspecified): the cytotoxicity at 10 µM was 6.81%. For the molecule `CCc1nc(CN(C)C(=O)NC(C)c2cccc(NC(C)=O)c2)cs1` (stereo unspecified), the cytotoxicity at 10 µM is -4.85%. For the molecule `CC(NC(=O)N1CCC2(C1)OCCO2)c1ccc(F)cc1Cl` (stereo unspecified), the cytotoxicity at 10 µM was -5.16%. As for `CCN(CC)c1nc2sc(C(=O)N3CCNC(=O)C3)cc2s1`, the cytotoxicity at 10 µM was -4.29%. Turning to `Cc1noc(C2CCN(C(C)c3nc(C4CC4)no3)CC2)n1` (stereo unspecified), the cytotoxicity at 10 µM is 7.57%. On to `Cc1cncnc1C1CCN(C(=O)CN(C)C)CC1`, for which the cytotoxicity at 10 µM was -7.91%. For the molecule `CCc1ccc(C(C)NC(=O)N2CCC(n3cncn3)CC2)cc1` (stereo unspecified), the cytotoxicity at 10 µM is -8.18%. As to `COCCn1c(=O)n(C)c(=O)c2ccc(C3CCC(CN)CC3)nc21` (stereo unspecified), the cytotoxicity at 10 µM is -0.2%. With `COCc1cc(N2CCc3onc(-c4cccc(OC)c4)c3C2)ncn1`, the cytotoxicity at 10 µM was determined as 14.4%. As to `CCc1noc(C)c1C(=O)N1CCN(c2nc(C)cc(OC)n2)CC1`, the cytotoxicity at 10 µM is -13.8%. The same measure for `CN(Cc1ncc[nH]1)C(=O)C(C)(C)NC(=O)c1cccs1`: 11.6%; for `CNC(=O)NC(=O)C(C)N1CCCc2cc(OC)ccc2C1` (stereo unspecified): 9.77%; for `Cc1ccc(S(=O)(=O)N(C)c2ccsc2C(=O)NCC(C)C)cc1`: 10.6%.

For the molecule `Cc1nc(C)n(CC2CCCN(CCC(=O)NC3CCCCC3)C2)n1` (stereo unspecified), the cytotoxicity at 10 µM is -3.39%. Regarding `O=C(C1CCOC1)N1CCN(Cc2cccnc2)c2ncccc2C1` (stereo unspecified), the cytotoxicity at 10 µM was found to be 3.07%.

Consider `CN1CCN(C[C@@H]2CN(C(=O)CC3CCCCC3)C[C@@H]2CO)CC1`, for which the cytotoxicity at 10 µM is -8.76%.

As to `CCN(Cc1ccc2c(c1)OCO2)Cc1nc(C)no1`, the cytotoxicity at 10 µM is -6.49%. On to `O=C(c1cnc(NCc2sccc2Br)c(Cl)c1)N1CCCCC1`, for which the cytotoxicity at 10 µM came to 6.36%. The same measure for `Cc1nccn1-c1ccc(C(C)NCCc2ccccn2)cc1` (stereo unspecified): 10.4%; for `Fc1ccc(-c2nnc(CNC3CCc4ncnn4C3)o2)cc1` (stereo unspecified): -3.67%; for `Cc1cccnc1CN1CCN(C(=O)[C@@]23CNC[C@@H]2CN(C)C3)CC1`: 2.3%. Consider `COc1ccc(C2c3c(n[nH]c3C)N=C3COC(=O)C32)cc1OC` (stereo unspecified), for which the cytotoxicity at 10 µM worked out at 7.98%. `COc1ccccc1CCN1CCCC(CN(C)Cc2c[nH]c(C)n2)C1` (stereo unspecified): the cytotoxicity at 10 µM stood at 6.74%. With `COCCN1CCOCC2(CCCN(Cc3ccc(C)o3)C2)C1` (stereo unspecified), the cytotoxicity at 10 µM was -5.58%. The same measure for `COCCN1CCc2cc(C(=O)N(C)C)c(NC(C)C)nc2CC1`: -3.91%.

Turning to `CN(C)Cc1ccc(C2CCCCN2C(=O)c2cccc(CO)n2)cc1` (stereo unspecified), the cytotoxicity at 10 µM is -16.9%.

Turning to `CC(NCCc1nccn1Cc1ccccc1)c1ccsc1` (stereo unspecified), the cytotoxicity at 10 µM is 8.4%. For the molecule `c1cnn(CC2CCCN2c2ncnc3c2CCC3)c1` (stereo unspecified), the cytotoxicity at 10 µM is 41.2%.

In the case of `CN(C)C(=O)CNC(=O)c1ccc2c(-c3nccs3)noc2c1`, the cytotoxicity at 10 µM was determined as 7.19%.

On to `Cc1cc(CN2CCC(C3CCN(CCc4ccccc4)CC3)C2)[nH]n1` (stereo unspecified), for which the cytotoxicity at 10 µM worked out at 9.2%.

With `Cc1nnc(SCC(=O)N2CCC3(CC2)c2ccccc2CC3O)o1` (stereo unspecified), the cytotoxicity at 10 µM is -20.7%. Turning to `COc1ccccc1C(C#N)NC(=O)c1cccc2c1oc(=O)n2C` (stereo unspecified), the cytotoxicity at 10 µM was determined as 3.3%.

`CN(CCc1ccncc1)c1cnn(C)c(=O)c1Br`: the cytotoxicity at 10 µM was -5.44%. `Fc1ccc2[nH]c(C3CCCN3CCc3ccccn3)nc2c1` (stereo unspecified): the cytotoxicity at 10 µM is -9.7%. Consider `CC(=O)N[C@H]1CCO[C@@H](c2cccc(NC(=O)C(C)(C)C)c2)C1`, for which the cytotoxicity at 10 µM turned out to be 6.17%.

For `CC[C@@H](Cn1ncc2ccccc2c1=O)NC(=O)c1cnccn1`, the cytotoxicity at 10 µM was 6.4%. The same measure for `Cc1cc(C(F)(F)F)nn1C(C)C(=O)NN1CCN(C)CC1` (stereo unspecified): 20.4%; for `COc1ccc2nnc(CCCC(=O)NCCC3=CCCCC3)n2n1`: 2.73%; for `CC(Cn1cccn1)NCC(=O)NC1(C#N)CCCCC1` (stereo unspecified): -3.6%. Take `O=C(Nc1nnn[nH]1)c1ccc(I)c(F)c1`: the cytotoxicity at 10 µM is -2.56%. Turning to `CCN1CCC(NC(=O)CN2CCCCC2Cn2cccn2)CC1` (stereo unspecified), the cytotoxicity at 10 µM was -2.71%. For `CN1[C@@H](c2ccccc2)[C@@H](C(=O)NCc2ccncc2)C[C@@]1(C)C(=O)O`, the cytotoxicity at 10 µM is -40.6%.

As for `Cc1ccc2c(C)c(C(=O)NCc3csc(N)n3)oc2c1`, the cytotoxicity at 10 µM was -2.83%. As to `CCn1ccnc1CN1CCN(CCOc2cccc(C#N)c2)CC1`, the cytotoxicity at 10 µM is -6.95%. Turning to `CCc1nc(C2CCCN2CCCc2nc3ccccc3o2)no1` (stereo unspecified), the cytotoxicity at 10 µM was -7.92%. The same measure for `COc1ccc(C2(NCc3c(C)nc4c(C)cccn34)CCCC2)cc1`: 3.79%. In the case of `Cc1cnc(C)c(N2CCN(Cc3ccc(-c4cc[nH]n4)o3)CC2)n1` it was -5.01%. Turning to `CN(C)S(=O)(=O)N(Cc1cscn1)c1ccccc1`, the cytotoxicity at 10 µM was -3.91%. On to `Cc1cc(C)cc(C2(C(=O)N3CCCC(n4cncn4)C3)CC2)c1` (stereo unspecified), for which the cytotoxicity at 10 µM is -3%. With `CC(C)c1nnc2n1CCN(C(=O)CN1Cc3ccccc3C1=O)C2`, the cytotoxicity at 10 µM is -1.81%. `O=C(N1CCOCC(O)C1)C1(c2ccc(Cl)cc2)CCC1` (stereo unspecified): the cytotoxicity at 10 µM was -4.24%.

Turning to `CN(C)Cc1cc(C2CCCCN2S(=O)(=O)Cc2ccccc2)nn1C` (stereo unspecified), the cytotoxicity at 10 µM came out at 0.57%. Take `OC1(CNCc2cnc(N3CCOCC3)nc2)CCCCC1`: the cytotoxicity at 10 µM was -2.41%. As for `Cn1cc(CN2CCc3ncnc(N4CCOCC4)c3CC2)cn1`, the cytotoxicity at 10 µM was -3.46%. As to `CC(C)N(C)Cc1nnc2n1CCCN(c1ncccn1)C2`, the cytotoxicity at 10 µM was found to be 3.24%. Turning to `Cc1nc(-c2ccc(F)cc2)nc2c1CCN(C(=O)CN(C)C)CC2`, the cytotoxicity at 10 µM was -1.65%. With `O=C(NCCc1ccccn1)N1CCOC(c2ccccc2Cl)C1` (stereo unspecified), the cytotoxicity at 10 µM is -7.75%. In the case of `COCC1COCCC12CCN(C(=O)Cc1cccc(OC)c1)CC2` (stereo unspecified), the cytotoxicity at 10 µM is -2.56%. Regarding `Cc1nn(C)c2cnn(CC(=O)NCc3ccc4c(c3)OCO4)c12`, the cytotoxicity at 10 µM turned out to be 4.45%. In the case of `CC(C)CN1CC[C@H](c2nnc(COc3ccc(F)cc3)o2)C1` it was -1.81%; in that of `CC(C)N(C)[C@@H]1CCN(Cc2ccoc2)[C@H]1Cc1ccccc1`, -2.57%; in that of `CC1c2ccsc2CCN1Cc1cc2c(cc1O)OCO2` (stereo unspecified), 11.7%.

As for `Cc1ccccc1-n1cnc(Cl)c1CO`, the cytotoxicity at 10 µM was determined as 8.48%. On to `CC1(NC(=O)CC2CCc3ccccc32)CCOCC1` (stereo unspecified), for which the cytotoxicity at 10 µM was 0.995%. Regarding `CCN1C(=O)C2(CCOCC2)c2cc(NC(=O)c3cnoc3C)ccc21`, the cytotoxicity at 10 µM is -2.54%.

The values are drawn from ChEMBL document CHEMBL4513216, “Probing the Open Global Health Chemical Diversity Library for Multistage-Active Starting Points for Next-Generation Antimalarials” (ACS Infect Dis, 2020).
